Sampled rows, rich in hits. Any-hit rate of the full collection: about 2%.
DAGLB inhibitor – diacylglycerol lipase beta (human) inhibition; HEK293T DAGLB membrane lysate, EnzChek fluorogenic substrate; Q8NCG7; AID 504411; inhibition, % at 5.17 µM; 340,000 compounds, 0.059% hits; in the data active = inhibition above about 34%
MT1-MMP act inh – MT1-MMP (human) activation inhibition. GFP/RFP ratio change, % at 20 µM. 360,000 compounds, 0.061% hits. HT1080 RFP-PRO-GFP cells, GFP/RFP ratio fluorescence, overnight; percent of plate control window, DMSO zero. AID 651647;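 active = GFP/RFP ratio change of at least 30% with cell ATP level not reduced by more than half and red fluorescence within 50% of control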
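Material: RFP-PRO-GFP reporter HT1080 cells. Dosing: single-point 20 µM compound, 1% DMSO. Controls: DMSO and RFP-L50D-GFP cell wells. Timing: cells overnight before dosing, compound overnight, 37 °C, 5% CO2. Measure: GFP/RFP fluorescence ratio.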
VLA-4 inh – inhibition in a human VLA-4 binding assay. P13612. VLA-4 expressing cells, ligand binding flow cytometry. inhibition, % (about 7 µM as worked out from the volumes in the protocol). 330,000 compounds, 0.2% hits; in the data active = inhibition above about 50%
FGF22 binding – binders of recombinant human FGF22 by thermal shift; SYPRO orange fluorescence; percent of sucrose octasulfate shift, DMSO zero; 340,000 compounds, 1.5% hits; AID 651658; Q9HCT0; activity (Tm shift, normalised), % at 9.99 µM;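 active = mean Tm shift, scaled 0 neutral to 100 positive control, at about 1.3% or above, every replicate too, limit read from the data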
Granule exo inh – blocks lytic granule exocytosis; AID 651702; 360,000 compounds, 0.66% hits; TALL-104 LAMP-1 surface exposure, flow cytometry; cells stimulated with thapsigargin and PMA; inhibition, % at 10 µM;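 active = inhibition above about 55%, limit read from the data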
ABCB6 inh 2 – inhibitors of human ABC transporter ABCB6; 360,000 compounds, 0.19% hits; AID 602162; Q9NP58; K562-ABCB6 porphyrin accumulation, flow cytometry, 1 h; hits give low values; fluorescence ratio to DMSO, % at 10 µM;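 active = fluorescence ratio to DMSO below 75%, the collection mean minus 3 SD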;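 note: signal is porphyrin accumulated inside mitochondria; lower ratio means ABCB6 inhibition with less porphyrin fluorescence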
Target sequence (Q9NP58 whole entry, looked up): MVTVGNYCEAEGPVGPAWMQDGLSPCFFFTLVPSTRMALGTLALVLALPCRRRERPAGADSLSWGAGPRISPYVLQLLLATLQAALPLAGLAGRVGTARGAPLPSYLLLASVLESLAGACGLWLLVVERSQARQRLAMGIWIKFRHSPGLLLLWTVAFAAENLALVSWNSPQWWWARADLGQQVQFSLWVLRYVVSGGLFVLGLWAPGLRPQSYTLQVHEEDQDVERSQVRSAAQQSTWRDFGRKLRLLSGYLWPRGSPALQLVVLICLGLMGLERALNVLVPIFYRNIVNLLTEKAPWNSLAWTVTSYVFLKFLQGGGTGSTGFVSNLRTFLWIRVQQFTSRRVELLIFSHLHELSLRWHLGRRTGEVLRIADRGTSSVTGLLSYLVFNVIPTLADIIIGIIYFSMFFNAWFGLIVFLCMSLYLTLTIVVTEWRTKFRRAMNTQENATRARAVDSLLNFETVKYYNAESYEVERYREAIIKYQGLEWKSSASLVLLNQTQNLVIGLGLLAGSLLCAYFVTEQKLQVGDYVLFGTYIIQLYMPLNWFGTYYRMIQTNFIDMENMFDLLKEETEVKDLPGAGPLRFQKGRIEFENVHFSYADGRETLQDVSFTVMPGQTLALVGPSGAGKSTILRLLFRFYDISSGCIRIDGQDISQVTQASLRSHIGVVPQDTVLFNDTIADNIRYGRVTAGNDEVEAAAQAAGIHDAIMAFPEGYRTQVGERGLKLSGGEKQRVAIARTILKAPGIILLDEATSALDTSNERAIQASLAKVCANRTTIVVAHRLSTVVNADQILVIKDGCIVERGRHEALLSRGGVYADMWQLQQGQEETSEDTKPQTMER
Granule exo CP1 – blocks lytic granule exocytosis; AID 651954; inhibition, % at 10 µM; TALL-104 cells, LAMP-1 externalization, flow cytometry; stimulated with PMA plus thapsigargin; shares compounds with Granule exo inh; 1,500 compounds, 11% hits; in the data active = inhibition above about 60%
Hits are given with their value.

How did Cc1cc(N/N=C/c2ccccc2)nc(NCc2ccccc2)n1 do in these assays?
DAGLB inhibitor: inactive; MT1-MMP act inh: inactive; VLA-4 inh: inactive; FGF22 binding: inactive; Granule exo inh: inactive; ABCB6 inh 2: inactive

What do the screens show for `Cc1cccc2c3c([nH]c12)[C@H]1CCC(=O)N1CC3`?
FGF22 binding: inactive

Results for NC(=O)c1cnccc1C=Cc1ccccc1 ?
DAGLB inhibitor: inactive; MT1-MMP act inh: inactive; FGF22 binding: inactive; Granule exo inh: 64.2; ABCB6 inh 2: inactive; Granule exo CP1: inactive

What do the screens show for `C[C@@H]1CN([C@@H](C)CO)C(=O)c2cccc(NC(=O)c3nc4ccccc4s3)c2O[C@@H]1CN(C)CC1CCCCC1`?
FGF22 binding: inactive

How did COc1ccc(CNC(=O)COC(=O)[C@H](Cc2c[nH]c3ccccc23)NC(=O)c2cccs2)cc1 do in these assays?
DAGLB inhibitor: inactive; MT1-MMP act inh: inactive; VLA-4 inh: inactive; FGF22 binding: inactive; Granule exo inh: 58.1; ABCB6 inh 2: inactive; Granule exo CP1: inactive

Results for CCOc1ccc(N(CC(=O)NCCc2ccc(C)cc2)S(=O)(=O)c2c(C)noc2C)cc1 ?
DAGLB inhibitor: inactive; MT1-MMP act inh: inactive; VLA-4 inh: inactive; FGF22 binding: inactive; Granule exo inh: 78.6; ABCB6 inh 2: inactive; Granule exo CP1: inactive

Results for COc1ccc(C(=O)CCN2CCCC(C)C2)cc1 (stereo not given) ?
DAGLB inhibitor: inactive; MT1-MMP act inh: inactive; VLA-4 inh: inactive; FGF22 binding: inactive; Granule exo inh: 70.6; ABCB6 inh 2: inactive; Granule exo CP1: inactive

How did CC(C)C#Cc1ccc([C@@H]2[C@H]3CN(C(=O)Nc4ccccc4)CCCCN3[C@H]2CO)cc1 do in these assays?
FGF22 binding: inactive

How did COc1ccc(-c2cn(CC[C@H]3CC[C@@H](NC(=O)CCN4CCCCC4)[C@@H](CO)O3)nn2)cc1 do in these assays?
FGF22 binding: inactive

How did COc1ccc(-c2cc([C@H]3[C@H]4C=CC[C@@H](C)[C@@H]4C(=O)N3Cc3ccccc3)ccc2F)cc1 do in these assays?
DAGLB inhibitor: inactive; MT1-MMP act inh: inactive; VLA-4 inh: inactive; FGF22 binding: inactive; Granule exo inh: 57; ABCB6 inh 2: inactive; Granule exo CP1: inactive

How did COc1ccccc1NC(=O)CSc1nc2sc(C)c(C)c2c(=O)n1C do in these assays?
DAGLB inhibitor: inactive; MT1-MMP act inh: inactive; VLA-4 inh: inactive; FGF22 binding: inactive; Granule exo inh: 59.7; ABCB6 inh 2: inactive; Granule exo CP1: inactive

What do the screens show for `COc1cccc(-c2cc(CC3(O)CCN(CCCc4ccccc4)CC3)on2)c1`?
DAGLB inhibitor: inactive; MT1-MMP act inh: inactive; VLA-4 inh: inactive; Granule exo inh: 62.8; ABCB6 inh 2: inactive; Granule exo CP1: inactive

How did O=C1c2ccccc2C(=O)c2c1ccc(C(=O)N1CCCCC1)c2NCCO do in these assays?
DAGLB inhibitor: inactive; MT1-MMP act inh: inactive; VLA-4 inh: inactive; Granule exo inh: inactive; ABCB6 inh 2: inactive

What do the screens show for `CCCNC(=O)C[C@H]1CC[C@@H]2[C@H](COc3ccc(NC(=O)c4cc(C)on4)cc3C(=O)N2C)O1`?
FGF22 binding: inactive

Results for CO[C@H]1CN(C)C(=O)c2cc(NC(=O)Nc3c(C)noc3C)ccc2OC[C@@H](C)N(CC2CC2)C[C@H]1C ?
FGF22 binding: inactive

How did O=c1c(C(c2ccc(Br)cc2)c2c(O)nc3n(c2=O)CCCS3)c(O)nc2n1CCCS2 do in these assays?
DAGLB inhibitor: inactive; MT1-MMP act inh: inactive; VLA-4 inh: inactive; FGF22 binding: inactive; Granule exo inh: inactive; ABCB6 inh 2: inactive

How did Cc1ccc(-n2nc3c(N4CCC(C(=O)NCc5ccc(C)o5)CC4)nnc(C)c3c2C)cc1 do in these assays?
DAGLB inhibitor: inactive; MT1-MMP act inh: inactive; VLA-4 inh: inactive; FGF22 binding: inactive; Granule exo inh: inactive; ABCB6 inh 2: inactive

Results for CCOc1ccc(OCC)c(NC(=O)CN(c2ccc(OC)cc2)S(=O)(=O)c2c(C)noc2C)c1 ?
DAGLB inhibitor: inactive; MT1-MMP act inh: inactive; VLA-4 inh: inactive; FGF22 binding: inactive; Granule exo inh: 57.0; ABCB6 inh 2: inactive; Granule exo CP1: inactive

How did O=C(CNCc1ccc(Cl)cc1)Nc1cc(S(=O)(=O)N2CCCC2)ccc1Cl do in these assays?
DAGLB inhibitor: inactive; MT1-MMP act inh: inactive; FGF22 binding: inactive; Granule exo inh: 77.4; ABCB6 inh 2: inactive; Granule exo CP1: inactive

What do the screens show for `Cc1ccc(-n2nc3c(N4CCC(C(=O)NCc5cccc(F)c5)CC4)nnc(C)c3c2C)cc1`?
DAGLB inhibitor: inactive; MT1-MMP act inh: inactive; VLA-4 inh: inactive; Granule exo inh: 59; ABCB6 inh 2: inactive; Granule exo CP1: inactive

What do the screens show for `O=C(NCCO)c1ccc(-c2cnc3cccnn23)cc1`?
MT1-MMP act inh: inactive; FGF22 binding: inactive; Granule exo inh: inactive; ABCB6 inh 2: inactive

Results for C[C@@H]1CN([C@@H](C)CO)C(=O)c2cc(C3=CCCCC3)cnc2O[C@H]1CN(C)Cc1ccccn1 ?
FGF22 binding: inactive

Results for COc1cccc(S(=O)(=O)N[C@@H]2CC[C@H](CCn3cc(-c4ccccn4)nn3)O[C@@H]2CO)c1 ?
FGF22 binding: inactive

Results for Cc1cc(Nc2cc(Cl)cc(Cl)c2)nc(N)n1 ?
DAGLB inhibitor: inactive; MT1-MMP act inh: inactive; VLA-4 inh: inactive; FGF22 binding: inactive; Granule exo inh: 61.6; ABCB6 inh 2: inactive; Granule exo CP1: inactive

How did CC(=O)N(C)C[C@@H]1Oc2ncc(-c3ccc(C#N)cc3)cc2C(=O)N([C@@H](C)CO)C[C@@H]1C do in these assays?
FGF22 binding: inactive

Results for COC(=O)c1c(NC(=O)c2nc3ccccc3s2)sc2c1CC(C)(C)NC2(C)C ?
DAGLB inhibitor: inactive; MT1-MMP act inh: inactive; VLA-4 inh: inactive; FGF22 binding: inactive; Granule exo inh: 67.2; ABCB6 inh 2: inactive; Granule exo CP1: 85.2

Results for CCOC(=O)C1(CCOc2ccccc2)CCN(Cc2ccc(O)c(OCC)c2)CC1 ?
DAGLB inhibitor: inactive; MT1-MMP act inh: inactive; VLA-4 inh: inactive; FGF22 binding: inactive; Granule exo inh: 80.9; ABCB6 inh 2: inactive; Granule exo CP1: inactive

Results for O=C(C[C@H]1CC[C@H](NC(=O)C2CCC2)[C@H](CO)O1)NC1CCC1 ?
FGF22 binding: inactive

Screening data as filed in PubChem.
